Data set [1] relates to RT of HIV-1DH012 (lysate). Kind of data set: RT enzymatic inhibition. In kind it is biochemical. The following applies: RT from HIV-1DH012 lysate; Figure 3; average of three assays. A digest of the protocol: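 Reverse transcriptase came from a lysate of HIV-1DH012, a primary viral isolate. Enzyme activity was measured at various test compound concentrations with a commercial colorimetric HIV-1 RT kit, following the manufacturer's protocol. Each value is the average of three independent assays.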

The test system of data set [2] is HIV-1 IIIB. Kind of data set: HIV growth inhibition assay in H9 lymphocytes. The following applies: for EC50 (concentration that causes 50% inhibition of HIV-1 IIIB replication): HIV-1 IIIB in H9 cells, Panacos, average of three independent assays; for selectivity ratio at 6 days: human, SI (selective index) = CC50/EC50, HIV-1 IIIB in H9 cells.

Where only a bound is given, the exact number is not on record here.

From paper PMC2904523 (Journal of medicinal chemistry, 2010) come the findings set out here.

As for `Cc1cc(C#N)cc(C)c1Oc1nc(Nc2ccc(C#N)cc2)nc(N)c1Br` [Compound 4, etravirine, reference compound], the RT inhibition activity result in data set [1] is given as “potently inhibited RT activity”.
Turning to `Cc1cc(Br)cc(C)c1Oc1cc(Nc2ccc(C#N)cc2)c([N+](=O)[O-])cc1[N+](=O)[O-]` [Compound 19, 5-(4″-Bromo-2″,6″-dimethylphenoxy)-N-(4′-cyanophenyl)-2,4-dinitrsoaniline], the “EC50 (concentration that causes 50% inhibition of HIV-1 IIIB replication)” value in data set [2] is recorded as “sub-micromolar level”.
Take `Cc1cccc(C)c1Oc1cc(Nc2ccc(C#N)cc2)c([N+](=O)[O-])cc1[N+](=O)[O-]` [Compound 20, N-(4′-Cyanophenyl)-5-(2″,6″-dimethylphenoxy)-2,4-dinitroaniline]: in data set [2], the “EC50 (concentration that causes 50% inhibition of HIV-1 IIIB replication)” value was “sub-micromolar level” and the selectivity ratio at 6 days lay in the range of 113 to 313.
`Cc1cc(C)c(Oc2cc(Nc3ccc(C#N)cc3)c([N+](=O)[O-])cc2[N+](=O)[O-])c(C)c1` [Compound 22, N-(4′-Cyanophenyl)-2,4-dinitro-5-(2″,4″,6″-trimethylphenoxy)aniline]: in data set [2], the “EC50 (concentration that causes 50% inhibition of HIV-1 IIIB replication)” value is on record as “sub-micromolar level” and the selectivity ratio at 6 days lay within 113 to 313.
The matching figures for `Cc1cc(Br)cc(C)c1Oc1ccc([N+](=O)[O-])c(Nc2ccc(C#N)cc2)c1` [Compound 24, 5-(4″-Bromo-2″,6″-dimethylphenoxy)-N-(4′-cyanophenyl)-2-nitroaniline]: “sub-micromolar level” and 113 to 313.
With `Cc1cc(C#N)cc(C)c1Oc1ccc([N+](=O)[O-])c(Nc2ccc(C#N)cc2)c1` [Compound 26, 5-(4″-Cyano-2″,6″-dimethylphenoxy)-N-(4′-cyanophenyl)-2-nitroaniline], the “EC50 (concentration that causes 50% inhibition of HIV-1 IIIB replication)” value in data set [2] is “sub-micromolar level”.
Turning to `Cc1cc(Br)cc(C)c1Oc1cc(Nc2ccc(C#N)cc2)c(N)cc1N` [Compound 32, 5-(4″-Bromo-2″,6″-dimethylphenoxy)-N^1-(4′-cyanophenyl)benzene-1,2,4-triamine], the “EC50 (concentration that causes 50% inhibition of HIV-1 IIIB replication)” value in data set [2] was “sub-micromolar level”.
As to `Cc1cc(C#N)cc(C)c1Oc1cc(Nc2ccc(C#N)cc2)c(N)cc1N` [Compound 34, 5-(4″-Cyano-2″,6″-dimethylphenoxy)-N^1-(4′-cyanophenyl)benzene-1,2,4-triamine], the RT inhibition activity result in data set [1] was “potently inhibited RT activity”.
On to `Cc1cc(Br)cc(C)c1Oc1cc(Nc2ccc(C#N)cc2)c(N)cc1[N+](=O)[O-]` [Compound 36, 5-(4″-Bromo-2″,6″-dimethylphenoxy)-N^1-(4′-cyanophenyl)-4-nitrobenzene-1,2-diamine], for which, in data set [2], the selectivity ratio at 6 days was over 2800.
As for `Cc1cc(C#N)cc(C)c1Oc1cc(Nc2ccc(C#N)cc2)c(N)cc1[N+](=O)[O-]` [Compound 37, 5-(4″-Cyano-2″,6″-dimethylphenoxy)-N^1-(4′-cyanophenyl)-4-nitrobenzene-1,2-diamine], in data set [1], the RT inhibition activity entry is on record as “potently inhibited RT activity”.
